This is a sample that favours compounds with a hit; in the whole collection about 2.4% have one here.
LMPTP inh = LMPTP phosphatase inhibitors, primary screen, biochemical, fluorescence intensity, uHTS. Low molecular weight phosphotyrosine protein phosphatase (Homo sapiens), P24666. recombinant LMPTP-A, OMFP fluorogenic substrate. inhibition, % at 20 µM. 360,000 compounds, 0.22% hits. AID 651560, 2012;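 active = compounds that cut the enzyme signal by at least half of the control window in the single-dose screen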
Target sequence (P24666 whole entry, looked up): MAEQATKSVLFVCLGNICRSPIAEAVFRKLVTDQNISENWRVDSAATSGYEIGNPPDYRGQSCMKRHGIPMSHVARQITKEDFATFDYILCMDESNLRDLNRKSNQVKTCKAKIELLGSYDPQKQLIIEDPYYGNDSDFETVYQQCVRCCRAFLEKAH
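test system = LMPTP-A | amount = 0.625 nM LMPTP-A final | reagent = fluorogenic phosphatase substrate OMFP at 400 µM final | incubation = 50 min at room temperature | benchmarks = no-enzyme low control, uninhibited high control | medium = Bis-Tris pH 6.0, DTT, detergent | signal = fluorescence intensity of OMFP turnover product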
SUMO1 PPI mod = modulators of SUMO1 protein-protein interactions, primary screen, biochemical, uHTS. inhibition, % at 20 µM. Small ubiquitin-related modifier 1 (Homo sapiens), P63165. SUMO1 binding to a labelled peptide, TR-FRET, 1 h. AID 602429, 2012. 360,000 compounds, 0.33% hits; in the data active = inhibition above about 37%
Target sequence (P63165 whole entry, looked up): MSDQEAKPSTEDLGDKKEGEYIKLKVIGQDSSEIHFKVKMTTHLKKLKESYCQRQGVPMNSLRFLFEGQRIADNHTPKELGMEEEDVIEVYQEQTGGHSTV
DNMT1 block = human DNMT1 methyltransferase inhibitors, primary screen, biochemical, molecular beacon, fluorescence, HinP1I cleavage, uHTS; DNA (cytosine-5)-methyltransferase 1 (Homo sapiens), P26358; inhibition (reported as % activation of signal), % at 10 µM; 360,000 compounds, 0.83% hits; in the data active = inhibition above about 50%
NadD block = inhibitors of S. aureus NadD, primary screen, biochemical, colorimetric, uHTS; Nicotinate-nucleotide adenylyltransferase NadD (Staphylococcus aureus N315); purified NadD enzyme, colorimetric absorbance read-out; inhibition, % at 20 µM; 360,000 compounds, 0.78% hits; AID 602399, 2012; in the data active = inhibition above about 26%
STEP block = STEP phosphatase inhibitors, primary screen, biochemical, fluorescence intensity, uHTS | Tyrosine-protein phosphatase non-receptor type 5 (Homo sapiens), P54829 | recombinant STEP, OMFP fluorogenic substrate | inhibition, % at 20 µM | 360,000 compounds, 0.25% hits;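 active = inhibition at 20 µM, scaled per plate between control wells, above about 37%, limit read from the data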
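material = STEP tyrosine phosphatase | reagent = fluorogenic phosphatase substrate OMFP at 25 µM final | doses = single compound dose of 20 µM, 1% DMSO final | schedule = 20 min reaction, room temperature, in the dark | measured by = fluorescence, 480/540 nm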
Scp-1 inhibitor = Scp-1 phosphatase inhibitors, primary screen, biochemical, colorimetric, uHTS; Carboxy-terminal domain RNA polymerase II polypeptide A small phosphatase 1 (Homo …; Recombinant Scp1, phosphopeptide, malachite green phosphate absorbance; inhibition, % at 20 µM; 340,000 compounds, 0.88% hits;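 active = inhibition above about 50% at 20 µM, limit read from the data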
Target sequence (Q9GZU7 76-261 limits assumed): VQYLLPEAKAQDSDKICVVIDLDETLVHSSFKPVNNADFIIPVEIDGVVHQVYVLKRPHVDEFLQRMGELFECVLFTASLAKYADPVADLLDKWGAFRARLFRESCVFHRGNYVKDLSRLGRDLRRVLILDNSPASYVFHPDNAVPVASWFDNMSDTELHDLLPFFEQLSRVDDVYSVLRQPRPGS
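System: SCP-1 catalytic domain; Reagent: Phospho 17-mer peptide substrate; Doses: one concentration, 20 µM, with 1.0% DMSO; Incubation: 45 min room-temperature reaction, 5 min colour, 30 min stabiliser; Signal: Phosphate-binding colour reagent, absorbance read at 630 nm.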
A number is an active result; n = inactive; x = no result given; + = active, no number; ! = repeats disagree.

SMILES | LMPTP inh | SUMO1 PPI mod | DNMT1 block | NadD block | STEP block | Scp-1 inhibitor
Cc1cc(O)c2c(c1O)C(=O)[C@]13C(=C2O)C(=O)[C@@H]2[C@@H](O)[C@H]1[C@@H]1[C@H](O)[C@H]3C(=O)C3=C(O)c4c(O)cc(C)c(O)c4C(=O)[C@]312 | 88 | 103 | 95 | 32 | 43 | 58
N#CC(C#N)=C1C=C2C=C(N3CCOCC3)CCC2CC1 (centres undefined) | n | n | + | n | n | n
COc1ccc(Cl)cc1C(=O)Nc1cccc(-c2ccc3nncn3n2)c1 | n | 47 | n | n | 61 | n
Cn1cnc(S(=O)(=O)Nc2ccc(C(F)(F)F)cc2)c1 | n | n | n | n | n | n
Cc1c(C(=O)OCC2CCCO2)[nH]c2c1C(=O)CC(c1ccco1)C2 (centres undefined) | 53 | n | 98 | n | n | 84
Cc1cc(N2CCN(S(=O)(=O)c3ccc(Cl)cc3)CC2)c2ccccc2n1 | n | n | n | n | n | n
Cc1ccc(NC(=S)N2CCC(N(C)CC3CCCO3)CC2)cc1C (centres undefined) | n | n | n | n | n | n
Cc1cc2nc(-c3cccnc3SCC(=O)NCc3ccco3)[nH]c2cc1C | n | n | n | n | n | n
N#C/C(=C\c1ccc(-c2ccc(C(=O)O)cc2)o1)c1nc2ccccc2[nH]1 | n | n | n | n | 60 | 57
CC(C)(C)C(=O)Nc1sc2c(c1-c1nc3ccccc3[nH]1)CCCC2 | n | n | n | n | n | n
COc1ccc(C2OCC(C)(C)CO2)cc1OC | n | n | n | n | n | n
CCN(CC(=O)Nc1ccc(NC(C)=O)cc1)C(=O)c1oc2c(ccc3ccccc32)c1C | n | n | n | n | n | n
Cc1cccc(OC(C)C(=O)Nc2ccc(S(=O)(=O)N3CCCC3)cc2)c1 (centres undefined) | n | n | n | n | n | n
O=C(Nc1ccc(-n2nncc2-c2ccco2)cc1)c1cccc(F)c1 | n | n | n | n | n | n
O=c1[nH][nH]c2c(N=Cc3ccccc3O)ccc(F)c12 | 70 | 92 | 118 | n | 94 | 91
NC(=O)Cn1c(=O)n(CC(=O)N2CCCCC2)c(=O)c2sccc21 | n | n | n | n | n | n
CCCCCOc1ccc(C2C(C(=O)c3ccc(C)o3)=C(O)C(=O)N2c2cc(C)on2)cc1 (centres undefined) | 50.2 | n | n | n | n | n
Cc1cc(C)cc(OCC(=O)Nc2ccc3c(c2)C(=O)c2ccccc2C3=O)c1 | n | n | n | 31.4 | n | n
O=C(CSc1nnc(-c2ccco2)n1Cc1ccccc1)NC(=O)NCc1ccccc1 | n | n | n | n | n | n
Cc1cccc(C)c1-n1nnnc1C(c1ccnc2ccccc12)N(CCC#N)Cc1ccccc1 (centres undefined) | n | n | x | n | x | x
CN(C)c1ccc(Cc2cc3c(O)ccc(O)c3cc(Cc3ccc(N(C)C)cc3)c2=O)cc1 | n | 42 | 81 | 68 | n | n
N#CC(C#N)=C1C=C2C=C(N3CCCCCC3)CCC2CC1 (centres undefined) | n | n | + | n | n | n
Fc1cccc(NCCc2c[nH]c3ccccc23)n1 | n | n | n | n | n | n
CC[C@H](C)/C=C(C)/C=C/c1cc2c(cn1)C(=O)[C@@](C)(OC(C)=O)C(O)=C2Cl | n | n | n | n | n | x
CC(C)Oc1ccc(C(=O)N/N=C/c2ccc(-c3ccc(S(=O)(=O)Nc4ncccn4)cc3)o2)cc1 | n | n | n | 35 | n | n
SMILES | LMPTP inh | SUMO1 PPI mod | DNMT1 block | NadD block | STEP block | Scp-1 inhibitor
CCOCCCn1c(=O)c(NC(=O)c2ccc(OCC)cc2)c2n(c1=S)CCCCC2 | n | n | n | n | n | n
CCCCOc1ccc(C2C(C(=O)c3ccc(C)o3)=C(O)C(=O)N2Cc2ccco2)cc1 (centres undefined) | 51.4 | n | n | n | n | x
COc1ccccc1-c1sc2cc3c(cc2c1-c1ccc2c(c1)OCO2)OCO3 | n | n | n | n | n | 68.5
Cc1ccc(C)c(-c2cc(C(=O)Nc3sc(C)c(C)c3C(N)=O)c3ccccc3n2)c1 | n | n | n | 35 | n | n
O=C(N/N=C1\C(=O)c2cccc3cccc1c23)c1ccc(O)cc1 | n | 41 | n | n | n | n
Cc1nc(N)nc(N)c1CCCc1ccc(Cl)c(Cl)c1 | 64.1 | n | n | n | n | n
CN1CC(=O)NC1=NC(=O)c1cc(F)c(F)cc1Cl | n | n | n | n | n | n
CCn1c(SCC(=O)Nc2ccc(C)cc2)nnc1-c1ccc(O)cc1 | n | 44 | n | n | n | n
N#CC(C(=O)Nc1cccc(Cl)c1)=C1Nc2ccccc2N1 | n | 62.1 | n | n | n | n
Cc1cc(/C=N/NC(=O)Cn2c3ccccc3c(=O)c3ccccc32)c(C)n1-c1ccc(Cl)cc1 | n | n | n | 49 | n | n
CC1(C)Cc2nc3sc4c(=O)n(CC(=O)NCc5ccccc5)cnc4c3cc2CO1 | n | 43 | n | n | n | n
CSc1nc2ccc3nc(NC(=O)c4cccs4)sc3c2s1 | n | 44 | n | n | n | n
CSc1ccccc1NC(=O)CN(C)C(=O)/C=C/c1ccccc1 | n | n | n | n | n | n
Cc1ccc(C)n1Cc1ccc(C(=O)O)cc1 | n | n | 106 | n | 93 | 114
COc1cccc(OC)c1C(=O)Nc1cc2c(cc1N1CCOCC1)n(C)c(=O)n2C | n | n | n | n | n | n
Nc1nc(-c2ccco2)cs1 | n | n | n | n | n | n
CCc1nnc(NS(=O)(=O)c2ccc(N=Cc3c(C)[nH]n(-c4cccc(Cl)c4)c3=O)cc2)s1 | n | n | n | n | n | n
Fc1ccc2c(-c3cccc(C(F)(F)F)c3)c(-c3ccccc3)ncc2c1 | n | n | n | n | n | n
COc1ccc(/C=C/C(=O)OCC(=O)Nc2cc(S(=O)(=O)N(C)C)ccc2Cl)cc1 | n | n | n | n | n | n
COc1ccc(S(=O)(=O)N2CCC(NC(=O)c3ccccc3)CC2)cc1 | n | n | n | n | n | n
CCc1ccc(N2CN(Cc3cccnc3)CNC2=S)cc1 | n | n | n | n | n | n
Cc1cc(NS(=O)(=O)c2ccc(Nc3nc(-c4sc(N)nc4C)cs3)cc2)no1 | n | 51 | 86 | 37 | n | n
Cc1ccc(S(=O)(=O)c2nnn3c2nc(NC2CCN(Cc4ccccc4)CC2)c2ccccc23)cc1C | n | n | n | 38 | n | n
COc1cc2c(cc1OC)/C(=C/C(=O)c1ccc(OC)c([N+](=O)[O-])c1)NCC2 | n | 42 | n | n | n | n
CCCC[n+]1c2ccccc2cc2ccccc21 | n | n | n | n | n | n

Source: PubChem BioAssay
